Converted amounts (≈) assume the structure as drawn.
Tests used:
[1] = test system: Candida albicans; experiment: Antifungal activity against Candida albicans by serial dilution test; format: functional
Procedure, shortened: (§1)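 Yeasts tested by serial dilution in YMG medium (glucose 1%, malt extract 1%, yeast extract 0.4%).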

[2] = test system: Eremothecium coryli; experiment: Antifungal activity against Nematospora coryli by serial dilution test; format: functional; procedure, shortened: as §1
[3] = test system: Rhizomucor miehei; experiment: Inhibition of conidial germination in Mucor miehei; format: functional
Procedure, shortened: (§2)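 Conidia from 10-day-old cultures were pelleted (1000g, 10 min) and resuspended in distilled water. Each well held 0.5 × 10⁴ conidia in 0.2 mL distilled water and was incubated 16 h at 28 °C. Germinated conidia were counted under an inverted microscope: triplicates, 3 × 100 conidia. The value is the IC100, the concentration for complete germination inhibition.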

[4] = test system: Proteus vulgaris; experiment: Antibacterial activity against Proteus vulgaris by serial dilution test; format: functional
Procedure, shortened: (§3)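 Serial broth dilution in nutrient broth.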

[5] = test system: Pyricularia grisea; experiment: Inhibition of conidial germination in Magnaporthe grisea; format: functional
Procedure, shortened: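 M. grisea strain 70-15, grown on CM medium. Conidia were harvested from plates kept at 28 °C on a 16 h light/8 h dark cycle (24 °C in the dark). They were pelleted (1000g, 10 min) and resuspended in distilled water. Each well held 0.5 × 10⁴ conidia/0.2 mL water, 16 h at 28 °C. Germinated conidia were counted microscopically: triplicates, 3 × 100. Value given as IC100.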

[6] = test system: Botrytis cinerea; experiment: Inhibition of conidial germination in Botrytis cinerea; format: functional; procedure, shortened: as §2
[7] = test system: Saccharomyces cerevisiae; experiment: Antifungal activity against Saccharomyces cerevisiae by serial dilution test; format: functional; procedure, shortened: as §1
[8] = test system: Brevibacillus brevis; experiment: Antibacterial activity against Bacillus brevis ATCC 9999 by serial dilution test; format: functional; procedure, shortened: as §3
[9] = test system: Bacillus subtilis; experiment: Antibacterial activity against Bacillus subtilis ATCC 6633 by serial dilution test; format: functional; procedure, shortened: as §3
[10] = test system: Escherichia coli; experiment: Antibacterial activity against Escherichia coli K-12 by serial dilution test; format: functional; procedure, shortened: as §3
[11] = test system: Enterobacter cloacae subsp. dissolvens; experiment: Antibacterial activity against Enterobacter dissolvens by serial dilution test; format: functional; procedure, shortened: as §3
[12] = test system: Micrococcus luteus; experiment: Antibacterial activity against Micrococcus luteus by serial dilution test; format: functional; procedure, shortened: as §3
[13] = test system: Pseudomonas fluorescens; experiment: Antibacterial activity against Pseudomonas fluorescens by serial dilution test; format: functional; procedure, shortened: as §3
[14] = test system: Staphylococcus aureus; experiment: Antibacterial activity against Staphylococcus aureus by serial dilution test; format: functional; procedure, shortened: as §3
[15] = test system: Paecilomyces variotii; experiment: Inhibition of conidial germination in Paecilomyces variotii; format: functional; procedure, shortened: as §2
[16] = test system: Penicillium chrysogenum; experiment: Inhibition of conidial germination in Penicillium notatum; format: functional; procedure, shortened: as §2
[17] = test system: Phytophthora infestans; experiment: Inhibition of conidial germination in Phytophthora infestans; format: functional; procedure, shortened: as §2
[18] = test system: HeLa S3; experiment: Cytotoxicity against human HeLaS3 cells at 50 ug/ml; format: functional, cell-based
[19] = test system: HepG2; experiment: Cytotoxicity against human HepG2 cells at 50 ug/ml; format: functional, cell-based

Compound | MIC [1] [µg/mL] | MIC [2] [µg/mL] | MIC ([3]; Rhizomucor miehei) [µg/mL] | MIC [4] [µg/mL] | IC100 [5] [µg/mL] | IC100 [6] [µg/mL] | MIC [7] [µg/mL] | MIC [8] [µg/mL] | MIC [9] [µg/mL] | MIC [10] [µg/mL] | MIC [11] [µg/mL] | MIC [12] [µg/mL] | MIC [13] [µg/mL] | MIC [14] [µg/mL] | IC100 [3] [µg/mL] | IC100 [15] [µg/mL] | IC100 [16] [µg/mL] | IC100 [17] [µg/mL] | Activity [18] | Activity [19]
C[C@@H]1[C@H](O)[C@@H](C)/C=C/C=C/C=C/C=C/C=C/C=C/C=C/[C@H](O[C@@H]2O[C@H](C)[C@@H](O)[C@H](N)[C@@H]2O)C[C@@H]2O[C@](O)(C[C@@H](O)C[C@@H](O)[C@H](O)CC[C@@H](O)C[C@@H](O)CC(=O)O[C@H]1C)C[C@H](O)[C@H]2C(=O)O [AMPHOTERICIN B] | 10 (≈ 10.8 µM) | 15 (≈ 16.2 µM) | 5 (≈ 5.41 µM) |  |  |  |  |  |  |  |  |  |  |  |  |  |  |  |  | 
CN[C@@H]1[C@H](O[C@H]2[C@H](O[C@H]3[C@H](O)[C@@H](O)[C@H](N=C(N)N)[C@@H](O)[C@@H]3N=C(N)N)O[C@@H](C)[C@]2(O)C=O)O[C@@H](CO)[C@H](O)[C@H]1O.CN[C@@H]1[C@H](O[C@H]2[C@H](O[C@H]3[C@H](O)[C@@H](O)[C@H](N=C(N)N)[C@@H](O)[C@@H]3N=C(N)N)O[C@@H](C)[C@]2(O)C=O)O[C@@H](CO)[C@H](O)[C@H]1O.O=S(=O)(O)O.O=S(=O)(O)O.O=S(=O)(O)O [STREPTOMYCIN SULFATE] |  |  |  | 5 |  |  |  |  |  |  |  |  |  |  |  |  |  |  |  | 
COC(=O)C1(O)C(=O)C(C)=COc2oc3cccc(O)c3c(=O)c21 (stereo not drawn) [XANTHEPINONE] | 50 (≈ 150 µM) | 10 (≈ 30.1 µM) |  | 50 (≈ 150 µM) | 2 | 10 | 25 (≈ 75.2 µM) | > 50 | > 50 | > 50 | > 50 | > 50 | > 50 | 50 (≈ 150 µM) | 25 | 50 | 25 | 5 | Not toxic | Not toxic
